Experimental data gathered from unrelated publications.
Lines come from different studies, so protocols differ.
PPO3: PPO3 (Agaricus bisporus, UniProt C7FF04)
CNR1: Cannabinoid receptor 1 (CNR1, Homo sapiens, UniProt P21554)

Compound	target	assay	conditions	measurement	value
COc1cc(/C=C/C(=O)O)ccc1OCc1cn(CC(=O)Nc2ccc(Cl)cc2)nn1	PPO3	enzyme activity, inhibitor	40 µM	inhibition	12.3%
CC(C)CC(=O)OC[C@H]1O[C@@](C#N)(c2ccc3c(N)ncnn23)[C@H](O)[C@@H]1O	CNR1	cell-free assay	20 µM	inhibition	-4%
COc1cc2c3c(c1OC)-c1c(OC)ccc(O)c1CC3N(C)CC2 (stereo not shown)	5-hydroxytryptamine receptor 2A (HTR2A, Homo sapiens, UniProt P28223)	ligand displacement, radioligand	10 µM	inhibition	36%
COc1cc(/C=C/C(=O)O)ccc1OCc1cn(CC(=O)Nc2ccc([N+](=O)[O-])cc2)nn1	PPO3	enzyme activity, inhibitor	40 µM	inhibition	14%
CCCCC/C=C\[C@H](C)/C=C\C/C=C\Cc1ccccc1CCCC(=O)OC(CO)CO	CNR1	β-arrestin recruitment, agonist	–	Emax	10%
CN1CCC[C@H]1c1cccnc1	Histamine H4 receptor (HRH4, Homo sapiens, UniProt Q9H3N8)	ligand displacement	50 µM	inhibition	-19.9%
CCCCC/C=C\C/C=C\C/C=C\C/C=C\CCCC(=O)OC(CO)CO	CNR1	β-arrestin recruitment, agonist	–	Emax	96%
COc1cc(/C=C/C(=O)O)ccc1OCc1cn(CC(=O)Nc2cccc([N+](=O)[O-])c2)nn1	PPO3	enzyme activity, inhibitor	40 µM	inhibition	12.1%
c1cncc([C@@H]2CCCN2)c1	Neuronal acetylcholine receptor; alpha4/beta2 (Rattus norvegicus, UniProt P09483+P12390)	ligand displacement, radioligand	50 µM	inhibition	88.1%
CCCCC/C=C\C/C=C\C/C=C\Cc1ccccc1CCCC(=O)N[C@H](C)CO	CNR1	β-arrestin recruitment, agonist	–	Emax	80%
COc1cc(/C=C/C(=O)O)ccc1OCc1cn(CC(=O)Nc2ccccc2C)nn1	PPO3	enzyme activity, inhibitor	40 µM	inhibition	16%
CCCCCc1ccccc1C/C=C\C/C=C\C/C=C\CCCC(=O)N[C@H](C)CO	CNR1	β-arrestin recruitment, agonist	–	Emax	42%
[2H]c1c([2H])c([C@]2([2H])CCCN2C(=O)C(C)(C)Oc2ccc3cn[nH]c3c2)c([2H])c([2H])c1C([2H])([2H])[2H]	Mitogen-activated protein kinase kinase kinase 3 (MAP3K3, Homo sapiens, UniProt Q99759)	binding, competition with immobilised ligand	1 µM	remaining binding	100%
